Measurements taken from ChEMBL document CHEMBL1126265, “Novel 5-HT3 antagonists: indol-3-ylspiro(azabicycloalkane-3,5'(4'H)-oxazoles)” (J Med Chem, 1992).

molecular target: T1, Serotonin 3 (5-HT3) receptor (Rattus norvegicus, UniProt P35563+Q9JJ16); experiment: Displacement of [3H]Q-ICS-205-930 from 5-hydroxytryptamine 3 receptor recognition sites in rat brain membranes; type: cell membranes
T1 sequence (P35563 whole entry): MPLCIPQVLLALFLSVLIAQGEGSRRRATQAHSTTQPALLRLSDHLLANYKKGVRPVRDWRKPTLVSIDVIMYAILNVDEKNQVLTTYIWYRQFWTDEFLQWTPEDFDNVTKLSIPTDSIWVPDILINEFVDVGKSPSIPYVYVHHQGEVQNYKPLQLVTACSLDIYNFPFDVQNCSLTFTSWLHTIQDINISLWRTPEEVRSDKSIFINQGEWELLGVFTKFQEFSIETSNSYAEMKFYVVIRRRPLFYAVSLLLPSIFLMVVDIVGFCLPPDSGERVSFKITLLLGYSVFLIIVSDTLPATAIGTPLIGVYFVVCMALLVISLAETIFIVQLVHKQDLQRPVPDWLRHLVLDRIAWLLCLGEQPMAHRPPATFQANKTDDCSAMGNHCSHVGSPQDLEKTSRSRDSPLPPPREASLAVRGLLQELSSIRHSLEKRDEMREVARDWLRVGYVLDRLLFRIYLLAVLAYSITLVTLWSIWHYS
T1 sequence (Q9JJ16 whole entry): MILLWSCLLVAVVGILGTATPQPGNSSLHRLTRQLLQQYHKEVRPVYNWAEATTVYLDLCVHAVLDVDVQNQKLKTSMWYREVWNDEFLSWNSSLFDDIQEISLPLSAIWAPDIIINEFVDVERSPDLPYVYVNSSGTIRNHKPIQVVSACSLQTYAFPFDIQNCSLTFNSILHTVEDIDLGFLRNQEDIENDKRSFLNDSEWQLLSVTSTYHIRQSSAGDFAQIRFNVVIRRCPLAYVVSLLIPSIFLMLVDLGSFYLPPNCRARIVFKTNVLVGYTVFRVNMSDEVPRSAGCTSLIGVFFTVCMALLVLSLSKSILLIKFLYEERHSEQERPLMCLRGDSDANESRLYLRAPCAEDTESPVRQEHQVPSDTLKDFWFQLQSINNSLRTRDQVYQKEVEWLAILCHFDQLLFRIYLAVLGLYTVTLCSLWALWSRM
Procedure, shortened: (§1)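 Value reported as mean ± SEM where n ≥ 3 independent determinations; where no SEM is given, mean of two independent determinations, individual values typically within ±10% of the mean.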

| SMILES | IC50 [nM] |
| --- | --- |
| CCn1cc(C2=NCC3(CN4CCC3CC4)O2)c2ccccc21 (stereo not given) | 13.5 |
| C=CCn1cc(C2=NCC3(CN4CCC3CC4)O2)c2ccccc21 (stereo not given) | 7.94 |
| COc1cccc(C2=NCC3(CN4CCC3CC4)O2)c1 (stereo not given) | 407 |
| CN1C2CCC1CC1(CN=C(c3cn(C)c4ccccc34)O1)C2 (stereo in doubt; 22d) | 6.31 |
| CC(=O)c1c(C2=NCC3(CN4CCC3CC4)O2)c2ccccc2n1C (stereo not given) | 6.46 |
| Cn1cc(C2=NC[C@@]3(C[N@@]4CC[C@@H]3C4)O2)c2ccccc21 | 3.47 |
| Cn1c(I)c(C2=NCC3(CN4CCC3CC4)O2)c2ccccc21 (stereo not given) | 26.9 |
| Cn1cc(C2=NCC3(CC4CCC(C3)[N+]4(C)C)O2)c2ccccc21 (stereo in doubt; 22c) | 5.01 |
| COc1ccc2c(c1)c(C1=NCC3(CN4CCC3CC4)O1)cn2C (stereo not given) | 263 |
| c1ccc2c(C3=NCC4(CN5CCC4CC5)O3)csc2c1 (stereo not given) | 26.9 |
| CN1CCC2(CC1)CN=C(c1cn(C)c3ccccc13)O2 | 158 |
| Cn1cc(C2=NC[C@]3(C[N@@]4CC[C@@H]3C4)O2)c2ccccc21 | 3.09 |
| Cn1cc(C2=NCC3(CN4CCC3CC4)O2)c2cc(O)ccc21 (stereo not given) | 195 |
| Cn1cc(C2=NCC3(C[N+]4(C)CCC3CC4)O2)c2ccccc21 (single isomer, unassigned; 22n) | 42.7 |
| Cn1cc(C2=NCC3(CC4CCC(C3)[N+]4(C)C)O2)c2ccccc21 (stereo in doubt; 22e) | 3.31 |
| Cc1ccc2c(c1)c(C1=NCC3(CN4CCC3CC4)O1)cn2C (stereo not given) | 132 |
| Cn1cc(C2=NCC3(C[N+]4(C)CCC3CC4)O2)c2ccccc21 (single isomer, unassigned; 22o) | 10.2 |

| SMILES | IC50 [nM] |
| --- | --- |
| Cn1cc(C2=NC[C@]3(CN4CCC3CC4)O2)c2ccccc21 | 2.88 |
| Cn1cc(C2=NCC3(CN4CCC3CC4)O2)c2ccccc21 (stereo not given) | 3.16 |
| Cn1cc(C2=NCC3(CC4CCC(C3)N4Cc3ccccc3)O2)c2ccccc21 (stereo not given) | 174 |
| c1ccc2c(c1)c(C1=NCC3(CN4CCC3CC4)O1)cn2CC1CC1 (stereo not given) | 13.2 |
| Cc1cccc2c(C3=NCC4(CN5CCC4CC5)O3)cn(C)c12 (stereo not given) | 8.91 |
| Cn1cc(C2=NCC3(CN4CCC3CC4)O2)c2cc([N+](=O)[O-])ccc21 (stereo not given) | 229 |
| Cn1cc(C2=NCC3(CN4CCC3CC4)O2)c2cc(F)ccc21 (stereo not given) | 14.8 |
| c1ccc2c(C3=NCC4(CN5CCC4CC5)O3)c[nH]c2c1 (stereo not given) | 4.79 |
| Cn1cc(C2=NCC3(C[N+]4([O-])CCC3CC4)O2)c2ccccc21 (stereo not given) | 2630 |
| Cn1cc(C2=NCC3(CN4CCC3CC4)O2)c2cc(N)ccc21 (stereo not given) | 575 |
| c1ccc2c(C3=NCC4(CN5CCC4CC5)O3)[nH]nc2c1 (stereo not given) | 26.3 |
| C#CCn1cc(C2=NCC3(CN4CCC3CC4)O2)c2ccccc21 (stereo not given) | 6.17 |
| Cn1cc(C2=NCC3(CC4CCC(C3)N4)O2)c2ccccc21 (stereo not given) | 11.2 |
| CN1C2CCC1CC1(CN=C(c3cn(C)c4ccccc34)O1)C2 (stereo in doubt; 22b) | 4.57 |
| Cn1cc(C2=NC[C@@]3(CN4CCC3CC4)O2)c2ccccc21 | 2.57 |
| Cn1cc(C2=NCC3(CCN4CCCC3C4)O2)c2ccccc21 (stereo not given) | 1.12 |

molecular target: T1, Serotonin 3 (5-HT3) receptor; experiment: Compound was evaluated for the displacement of [3H]Q-ICS-205-930 from 5-HT3 recognition sites in rat brain membranes; type: cell membranes; procedure, shortened: as §1

| SMILES | IC50 [nM] |
| --- | --- |
| CN1[C@@H]2CC[C@H]1C[C@@H](OC(=O)c1c[nH]c3ccccc13)C2 [TROPISETRON] | 1.26 |
| Cn1c([Si](C)(C)C)c(C2=NCC3(CN4CCC3CC4)O2)c2ccccc21 (stereo not given) | 155 |
